Experiments:
[1] = biological target: T1, Adenosine receptor A2b (Homo sapiens) (UniProt P29275); assay: Antagonist activity human adenosine A2B receptor expressed in CHO cells assessed as inhibition of NECA-mediated [3H]cAMP accumulation at =<5000 nM after 150 mins by scintillation counter; assay type: functional, cell-based
T1 sequence (whole entry): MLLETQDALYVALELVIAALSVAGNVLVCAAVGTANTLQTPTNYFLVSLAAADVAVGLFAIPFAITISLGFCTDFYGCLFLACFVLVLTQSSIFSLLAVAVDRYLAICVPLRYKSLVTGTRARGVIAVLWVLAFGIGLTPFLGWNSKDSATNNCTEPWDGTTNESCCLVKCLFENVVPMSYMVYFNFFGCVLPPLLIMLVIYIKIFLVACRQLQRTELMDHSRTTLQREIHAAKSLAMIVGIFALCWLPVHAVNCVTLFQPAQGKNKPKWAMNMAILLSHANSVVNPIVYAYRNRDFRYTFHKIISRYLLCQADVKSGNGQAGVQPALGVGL
Procedure, shortened: (§1)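 Intact CHO cells expressing hA2B (1 x 10^6 cells/assay), preincubated 10 min at 37 °C in saline buffer pH 7.4 with 2 IU/mL adenosine deaminase and Ro 20-1724. Antagonism of 100 nM NECA-stimulated cAMP rise. Stopped with cold 6% TCA, ether-extracted. cAMP measured by competition binding with [3H]cAMP and beef adrenal binding protein (4 °C, 150 min), charcoal separation, scintillation counting. IC50 by sigmoid nonlinear regression, mean ± SEM.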

[2] = biological target: T2, Adenosine receptor A3 (Homo sapiens, UniProt P0DMS8); assay: Displacement of [3H]MRE 3008F20 from human adenosine A3 receptor expressed in CHO cells after 120 mins by scintillation spectrometry; assay type: cell-based
T2 sequence (P0DMS8 whole entry): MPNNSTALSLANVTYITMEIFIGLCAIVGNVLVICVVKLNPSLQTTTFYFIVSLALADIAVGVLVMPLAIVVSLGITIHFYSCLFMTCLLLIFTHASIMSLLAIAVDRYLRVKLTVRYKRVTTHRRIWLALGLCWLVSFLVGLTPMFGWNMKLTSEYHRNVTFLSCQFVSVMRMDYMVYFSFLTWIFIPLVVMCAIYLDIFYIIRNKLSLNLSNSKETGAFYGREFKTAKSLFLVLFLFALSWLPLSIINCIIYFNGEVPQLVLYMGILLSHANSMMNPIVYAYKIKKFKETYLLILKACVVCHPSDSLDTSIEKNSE
Procedure, shortened: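 Membranes from hA3 CHO cells (50 μg protein/assay) in 50 mM Tris HCl, 10 mM MgCl2, 1 mM EDTA pH 7.4, adenosine deaminase-treated. Incubated with 1 nM [3H]MRE 3008F20 and 6-8 ligand concentrations, 120 min at 4 °C. Nonspecific defined with 1 μM MRE 3008F20 (~25% of total). GF/B filtration, three ice-cold washes, scintillation counting. Ki via Cheng-Prusoff; geometric mean, 95% confidence limits, n = 3-6.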

[3] = biological target: T3, Adenosine receptor A2a (Homo sapiens, UniProt P29274); assay: Displacement of [3H]ZM 241385 from human adenosine A2A receptor expressed in CHO cells after 60 mins by scintillation spectrometry; assay type: cell-based
[4] = biological target: T4, Adenosine receptor A2b (Homo sapiens, UniProt P29275); assay: Antagonist activity human adenosine A2B receptor expressed in CHO cells assessed as inhibition of NECA-mediated [3H]cAMP accumulation after 150 mins by scintillation counter; assay type: functional, cell-based; procedure, shortened: as §1
T4 sequence (P29275 whole entry): T1 sequence (whole entry)

[5] = biological target: T5, Adenosine receptor A1 (Homo sapiens, UniProt P30542); assay: Displacement of [3H]DPCPX from human adenosine A1 receptor expressed in CHO cells after 120 mins by scintillation spectrometry; assay type: cell-based
T5 sequence (P30542 whole entry): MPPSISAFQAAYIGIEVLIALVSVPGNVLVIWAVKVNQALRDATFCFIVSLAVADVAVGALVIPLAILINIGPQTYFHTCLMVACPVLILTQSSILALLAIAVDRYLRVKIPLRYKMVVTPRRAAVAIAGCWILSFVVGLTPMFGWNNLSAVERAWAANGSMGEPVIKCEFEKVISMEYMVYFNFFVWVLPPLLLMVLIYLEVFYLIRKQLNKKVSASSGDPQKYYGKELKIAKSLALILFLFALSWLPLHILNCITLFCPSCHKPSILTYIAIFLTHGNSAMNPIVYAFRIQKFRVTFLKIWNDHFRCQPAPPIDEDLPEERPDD
Procedure, shortened: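 hA1 CHO membranes (50 μg protein/assay) in 50 mM Tris HCl pH 7.4, pretreated with adenosine deaminase 2 UI/mL for 30 min at 37 °C. Incubated with 1 nM [3H]DPCPX plus 6-8 ligand concentrations for 120 min at 25 °C. Nonspecific binding defined with 1 μM DPCPX. Ki from IC50 by Cheng-Prusoff; geometric means with 95% confidence limits.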

[6] = biological target: Adenosine receptors; A1 & A3 (Homo sapiens) (UniProt P30542+P0DMS8); assay: Ratio of Ki for human adenosine A1 receptor to Ki for human adenosine A3 receptor
[7] = biological target: T3, Adenosine receptor A2a; assay: Displacement of [3H]ZM 241385 from human adenosine A2A receptor expressed in CHO cells at <=5000 nM after 60 mins by scintillation spectrometry; assay type: cell-based
[8] = biological target: T2, Adenosine receptor A3; assay: Antagonist activity human adenosine A3 receptor expressed in CHO cells assessed as blockade of Cl-IB-MECA-mediated inhibition of forskolin-stimulated [3H]cAMP accumulation after 150 mins by scintillation counter; assay type: functional, cell-based
Procedure, shortened: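 hA3-expressing CHO cells (1 x 10^6 cells/assay), preincubated 10 min at 37 °C in saline buffer pH 7.4 with adenosine deaminase 2 IU/mL and Ro 20-1724. Antagonism of 100 nM Cl-IB-MECA inhibition of cAMP in presence of 1 μM forskolin. Stopped with cold TCA. cAMP by [3H]cAMP competition protein binding (4 °C, 150 min), scintillation counting. IC50 from sigmoid nonlinear regression, mean ± SEM.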

T3 sequence (P29274 whole entry): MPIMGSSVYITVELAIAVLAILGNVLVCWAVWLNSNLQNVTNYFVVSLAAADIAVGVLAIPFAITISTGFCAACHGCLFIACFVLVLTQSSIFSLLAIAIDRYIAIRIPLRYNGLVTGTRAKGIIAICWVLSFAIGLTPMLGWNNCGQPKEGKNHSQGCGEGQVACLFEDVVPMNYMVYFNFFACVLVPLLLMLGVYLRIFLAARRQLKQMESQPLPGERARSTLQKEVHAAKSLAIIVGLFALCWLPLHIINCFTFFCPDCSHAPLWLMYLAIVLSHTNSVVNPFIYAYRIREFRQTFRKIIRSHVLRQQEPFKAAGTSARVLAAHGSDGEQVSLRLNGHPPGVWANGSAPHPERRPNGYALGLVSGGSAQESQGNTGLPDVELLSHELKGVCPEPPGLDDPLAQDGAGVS

| Structure (SMILES) | inhibition [1] [%] | Ki [2] [µM] | Ki [3] [µM] | IC50 [4] [µM] | Ki [5] [µM] | Ratio Ki [6] | inhibition [7] [%] | IC50 [8] [µM] |
| --- | --- | --- | --- | --- | --- | --- | --- | --- |
| Cc1cc(-c2nc3c([nH]2)C2=NC(C)CN2C(=O)N3Cc2ccccc2)n(C)n1 (racemic) | 8 | 0.0172 | > 5 | > 5 | > 5 | > 290 | 1 | – |
| COc1cc(-c2nc3c([nH]2)C2=N[C@@H](C)CN2C(=O)N3Cc2ccccc2)n(C)n1 | 22 | 0.00252 | > 5 | > 5 | 1.73 | – | 1 | 0.0175 |
| CC[C@H]1CN2C(=O)N(Cc3ccccc3)c3nc(-c4cc(C)nn4C)[nH]c3C2=N1 | 13 | 0.0132 | > 5 | > 5 | 0.545 | – | 4 | – |
| C=CCN1C(=O)N2CC(CC)N=C2c2[nH]c(-c3cc(OC)nn3C)nc21 (racemic) | 16 | 0.00196 | > 5 | > 5 | 1.53 | 780 | 1 | 0.0122 |
| C=CCN1C(=O)N2CC(CC)N=C2c2[nH]c(-c3cc(C)nn3C)nc21 (racemic) | 20 | 0.00301 | > 5 | > 5 | 0.515 | 170 | 8 | 0.0303 |
| CCC1CN2C(=O)N(Cc3ccccc3)c3nc(-c4cc(OCc5ccccc5)nn4C)[nH]c3C2=N1 (racemic) | 12 | 0.0398 | 2.13 | > 5 | 1.68 | 42 | – | – |
| C=CCN1C(=O)N2C[C@H](C)N=C2c2[nH]c(-c3cc(C)nn3C)nc21 | 12 | 0.00603 | > 5 | > 5 | 1.96 | – | 4 | 0.0409 |
| CCC1CN2C(=O)N(Cc3ccccc3)c3nc(-c4cc(OC)no4)[nH]c3C2=N1 (racemic) | 18 | 0.00271 | > 5 | > 5 | 0.485 | – | 12 | 0.0253 |
| C=CCN1C(=O)N2C[C@@H](C)N=C2c2[nH]c(-c3cc(C)nn3C)nc21 | 10 | 0.00504 | > 5 | > 5 | 2.51 | – | 1 | 0.0359 |
| COc1cc(-c2nc3c([nH]2)C2=NC(C)CN2C(=O)N3Cc2ccccc2)n(C)n1 (centres undefined) | 11 | 0.00311 | > 5 | > 5 | 1.9 | 610 | 1 | 0.0276 |
| C=CCN1C(=O)N2C[C@@H](CC)N=C2c2[nH]c(-c3cc(OC)nn3C)nc21 | 21 | 0.00146 | > 5 | > 5 | 2.52 | – | 13 | 0.0234 |
| COc1cc(-c2nc3c([nH]2)C2=N[C@H](C)CN2C(=O)N3Cc2ccccc2)n(C)n1 | 19 | 0.00238 | > 5 | > 5 | 2.55 | – | 11 | 0.0159 |
| CCC1CN2C(=O)N(Cc3ccccc3)c3nc(-c4cc(C)nn4C)[nH]c3C2=N1 (racemic) | 20 | 0.0103 | > 5 | > 5 | 0.615 | 60 | 5 | – |
| C=CCN1C(=O)N2CC(CC)N=C2c2[nH]c(-c3cc(OCc4ccccc4)nn3C)nc21 (racemic) | 14 | 0.0215 | > 5 | > 5 | 1.2 | 56 | 5 | – |
| C=CCN1C(=O)N2C[C@H](CC)N=C2c2[nH]c(-c3cc(OC)nn3C)nc21 | 14 | 0.00237 | > 5 | > 5 | 1.08 | – | 15 | 0.0105 |
| C=CCN1C(=O)N2CC(CC)N=C2c2[nH]c(-c3cc(OC)no3)nc21 (racemic) | 25 | 0.00193 | 1.52 | > 5 | 3.02 | – | – | 0.0146 |
| CC[C@@H]1CN2C(=O)N(Cc3ccccc3)c3nc(-c4cc(C)nn4C)[nH]c3C2=N1 | 10 | 0.0126 | > 5 | > 5 | 0.803 | – | 3 | – |
| CC1CN2C(=O)N(Cc3ccccc3)c3nc(-c4cc(OCc5ccccc5)nn4C)[nH]c3C2=N1 (racemic) | 13 | 0.0448 | 2.01 | > 5 | 2.56 | 57 | – | – |
